IMP-1 inhibitor: IMP-1 metallo-beta-lactamase inhibitors, primary screen, biochemical, epi-absorbance readout, Pseudomonas aeruginosa enzyme; metallo-beta-lactamase IMP-1 (Pseudomonas aeruginosa); purified IMP-1, nitrocefin hydrolysis, epi-absorbance fluorescence; inhibition, % at 5.6 µM; 290,000 tested, 0.45% active; AID 1556, 2009;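 active means inhibition above the mean plus 3 SD of all compounds in the same screening run, cut at about 4.5% in these data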;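 further: 0% = IMP-1 with DMSO and 100% = DMSO wells lacking enzyme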
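System: Purified recombinant IMP-1 metallo-beta-lactamase enzyme | Measured by: Fluorescence quenching readout, ex 480/em 530 nm | Replication: Singlicate | Incubation: 15 min preincubation plus 25 min reaction at 25 °C | Evaluation: Percent inhibition from optical density relative to buffer-blank wells | Benchmarks: DMSO with and without IMP-1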
PLC-gamma1 inh: PLC-gamma1 enzyme inhibitors, primary screen, biochemical, fluorescence, purified enzyme; fluorogenic substrate; inhibition, % at 12.2 µM; 370,000 tested, 0.84% active; AID 720700, 2013; in the data active means inhibition above about 9.5%
PvdQ acylase: P. aeruginosa PvdQ acylase inhibitors, primary screen, biochemical, fluorescence, plate reader and imaging, single point; AID 488965, 2010; 340,000 tested, 0.063% active; purified PvdQ acylase; inhibition, % at 10 µM; in the data active means inhibition above about 30%, passing the limit was not always enough;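 further: 0% = vehicle neutral wells and 100% = reference inhibitor wells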
PLCb3 inh: human PLC-beta3 inhibitors, primary screen, biochemical, fluorescence | 1-phosphatidylinositol 4,5-bisphosphate phosphodiesterase beta-3 (Homo sapiens), Q01970 | Purified PLC-beta3, fluorogenic substrate | inhibition, % at 12.2 µM | 370,000 tested, 0.18% active | AID 720704, 2013;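 further: 0% = median of compound wells on plate and 100% = full blocker control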
Target sequence (Q01970 whole entry, looked up): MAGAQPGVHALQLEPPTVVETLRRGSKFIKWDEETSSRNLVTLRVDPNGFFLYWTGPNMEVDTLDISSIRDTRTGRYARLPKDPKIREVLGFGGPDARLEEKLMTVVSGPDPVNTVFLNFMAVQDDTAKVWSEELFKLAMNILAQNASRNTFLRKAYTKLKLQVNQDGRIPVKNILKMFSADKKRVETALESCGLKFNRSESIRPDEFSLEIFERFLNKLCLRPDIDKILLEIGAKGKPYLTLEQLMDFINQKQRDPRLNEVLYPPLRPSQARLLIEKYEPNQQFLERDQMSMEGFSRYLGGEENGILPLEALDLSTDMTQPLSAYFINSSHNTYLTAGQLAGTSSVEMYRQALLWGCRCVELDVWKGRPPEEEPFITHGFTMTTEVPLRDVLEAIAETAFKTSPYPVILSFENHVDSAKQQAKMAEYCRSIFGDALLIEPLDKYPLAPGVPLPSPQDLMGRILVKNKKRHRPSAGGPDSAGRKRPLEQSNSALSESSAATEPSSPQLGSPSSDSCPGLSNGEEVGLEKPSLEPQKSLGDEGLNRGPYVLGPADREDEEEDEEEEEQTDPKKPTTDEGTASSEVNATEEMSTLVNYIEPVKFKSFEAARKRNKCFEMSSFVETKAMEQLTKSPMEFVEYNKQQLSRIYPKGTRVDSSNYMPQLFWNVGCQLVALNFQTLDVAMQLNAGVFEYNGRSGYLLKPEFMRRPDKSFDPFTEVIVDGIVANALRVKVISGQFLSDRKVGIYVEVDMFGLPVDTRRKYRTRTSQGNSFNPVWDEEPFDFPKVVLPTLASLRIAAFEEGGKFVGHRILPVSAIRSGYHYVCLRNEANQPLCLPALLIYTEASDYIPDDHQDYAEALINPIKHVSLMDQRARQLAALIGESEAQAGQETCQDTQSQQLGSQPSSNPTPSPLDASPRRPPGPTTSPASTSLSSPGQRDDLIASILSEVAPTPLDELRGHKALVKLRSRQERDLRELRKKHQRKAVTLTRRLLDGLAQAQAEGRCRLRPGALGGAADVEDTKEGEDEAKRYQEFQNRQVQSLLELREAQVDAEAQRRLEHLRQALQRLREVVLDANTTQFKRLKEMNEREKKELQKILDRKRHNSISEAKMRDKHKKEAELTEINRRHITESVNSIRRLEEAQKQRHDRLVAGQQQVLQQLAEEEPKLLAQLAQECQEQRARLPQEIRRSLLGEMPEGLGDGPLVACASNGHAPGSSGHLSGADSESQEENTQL
VIM-2 inh: VIM-2 metallo-beta-lactamase inhibitors, primary screen, biochemical, epi-absorbance readout, Pseudomonas aeruginosa enzyme; 290,000 tested, 0.89% active; AID 1527, 2009; purified VIM-2, nitrocefin hydrolysis, epi-absorbance fluorescence; inhibition, % at 5.6 µM;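 active means inhibition above the mean of all tested compounds plus 3 SD, cutoff set per screening run, cut at about 7.5% in these data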;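 further: red hydrolysis product quenches plate fluorescence so inhibitors raise well fluorescence; 0% = enzyme with DMSO and 100% = DMSO without enzyme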
PLCg1 ctr: PLC-gamma1 enzyme inhibitors, counter-screen for PLC-beta3 inhibitor project, biochemical, fluorescence; shares compounds with PLC-gamma1 inh; purified PLC-gamma1, fluorogenic substrate; inhibition, % at 12.3 µM; 3,300 tested, 3.1% active; in the data active means inhibition above about 9.5%
PLCbeta3 conf: PLC-beta3 inhibitor confirmation, biochemical, fluorescence, purified enzyme | shares compounds with PLC-gamma1 inh | fluorogenic substrate fluorescence | inhibition, % at 12.3 µM | 3,300 tested, 1% active | AID 743261, 2014
* = called active by the depositor; i = inactive; x = no result shown. Compounds with a hit are over-represented: about 2% of the library has one in this group of screens. Unless noted, no stated cut-off is given here; in the data, active means inhibition above about 11%; inactive means the rest.

SMILES	IMP-1 inhibitor	PLC-gamma1 inh	PvdQ acylase	PLCb3 inh	VIM-2 inh	PLCg1 ctr	PLCbeta3 conf
CC(C)C[C@H]1COc2cccc(N3CCCC3)c2S(=O)(=O)N1C	x	-4	x	-7	x	x	x
COc1ccc(CCn2c(=N)c(C(=O)NCc3ccco3)cc3c(=O)n4ccccc4nc32)cc1OC	x	-15	-10	-24	x	x	x
O=C1CCC2(CCCCC2)N1CCCO	x	-2	x	-1	x	x	x
CCOc1cc(/C=N\NC(=O)Cn2nnc3ccccc32)ccc1O	-1	10*	-3	4	-1	4	5
COc1ccc(Nc2cc(C)nc3ccc(C)cc23)cc1	x	2	x	3	x	x	x
CC(=O)OCCn1c(C)[n+](CCOC(C)=O)c2cc(Cl)c(Cl)cc21	-1	1	-5	0	1	x	x
O=C(NCc1ccc(F)cc1)c1cc2c(s1)CCCC2	-2	16*	-13	15*	-1	5	11*
COC(=O)c1ccc(C(c2c(C)n(C)n(-c3ccccc3)c2=O)c2c(C)n(C)n(-c3ccccc3)c2=O)cc1	-4	12*	-21	9	-2	2	5
Cc1cc(NC(=O)C(C)SCC(=O)OC(C)C(=O)Nc2ccccc2C)no1 (stereo unspecified)	-1	2	3	-5	-3	x	x
C[C@H]1C(=O)N2[C@@H](C[C@]3(c4c[nH]c5ccccc45)c4ccccc4N(S(=O)(=O)c4ccccc4)[C@H]23)C(=O)N1C	x	-2	x	-3	x	x	x
CCOC(=O)c1c(C)nc2c(c1-c1cc(OC)c(OC)c(OC)c1)C(=O)c1ccccc1-2	-2	12*	-14	7	-4	-1	-4
Cc1ccc(-n2c(SCc3cccc(F)c3)nc3ccccc3c2=O)cc1	x	-3	x	-3	x	x	x
FC(F)(F)c1nc(Oc2ccccc2)c2ccccc2n1	-4	10*	-6	2	-2	1	1
O=C(NC(Cc1ccccc1)C(=O)N1CCCCC1)c1ccccc1 (stereo unspecified)	x	13*	11	6	x	-6	-5
CCOC(=O)N1C(=O)C[C@](Sc2ccc(OC)cc2)(C(=O)N2CCCC2)[C@H]1c1ccc(OC)cc1	x	0	x	-2	x	x	x
CC1=C(C)CC(C(=O)NNC(=O)c2ccccc2)C(C(=O)O)C1 (stereo unspecified)	-3	11*	-3	10	-1	-3	0
Cc1ccc(NC(=O)Cn2nnc(C(=O)NCc3ccccc3)c2N)cc1C	-2	11*	-6	0	-4	-3	-1
COc1ccccc1OCC(=O)NCCCn1ccnc1	1	0	-4	3	-4	x	x
O=C(NCCCN1CCCCC1)C1CCC(CNS(=O)(=O)c2cccc3nsnc23)CC1 (stereo unspecified)	1	10*	-14	-1	-1	-3	-2
COC(=O)CSc1nnc(-c2ccc(NS(=O)(=O)c3c(C(C)C)cc(C(C)C)cc3C(C)C)cc2)o1	x	-6	x	-11	x	x	x
Cc1cc(C)c2c(n1)nn1c(NCCOCCO)cc(C)nc21	0	i	0	i	6	x	x
NCCCC[C@@H](C(=O)N1CCNCC1)n1cc([C@@H](N)CO)nn1	-1	5	-11	12*	-4	-7	-4
O=C(O)c1ccccc1C(=O)NCc1cccnc1	-1	5	-15	14*	-2	-5	3
Cc1ccc2cc(CCNC(=O)C3CCCC3)c(=O)[nH]c2c1	-2	3	10	11*	-3	-7	-2
C=CC[C@H](CC(=O)OC(C)(C)C)C(=O)OC[C@@H]1CCCN1C(=O)[C@@H](CC=C)CC(=O)NCCO	x	9.8*	-13	3	x	-9	-1
SMILES	IMP-1 inhibitor	PLC-gamma1 inh	PvdQ acylase	PLCb3 inh	VIM-2 inh	PLCg1 ctr	PLCbeta3 conf
CCC(C)(c1nnnn1-c1c(C)cccc1C)N(N=O)c1ccccc1Cl (stereo unspecified)	-1	11*	3	8	-2	7	-1
CCS(=O)(=O)Nc1c(C)n(C)n(-c2ccccc2)c1=O	-4	9.6*	-12	8	-3	-7	-3
O=C(NNC(=O)c1ccc(F)cc1)c1ccncc1	-2	11*	-12	1	-2	1	-1
Cn1c(=O)n(Cc2ccc(Cl)cc2)c(=O)c2c1nc1n2CCN1Cc1ccco1	-1	11*	-11	-1	-1	-3	-6
CSCCC(NC(=O)C12CC3CC(CC(C3)C1)C2)C(=O)OCC(=O)c1ccc(C)cc1 (stereo unspecified)	-4	11*	4	-25	-4	-1	-3
N#CC1(NC(=O)CSc2nc3ccccc3s2)CCCCC1	x	12*	-2	4	x	-2	5
COC(=O)C1CN(Cc2ccccc2)CCS(=O)(=O)N1Cc1ccc(Cl)cc1 (stereo unspecified)	x	2	x	2	x	x	x
CC(C)n1nnnc1C1(C)CSCC(=O)N1Cc1cccc(F)c1 (stereo unspecified)	x	-1	x	0	x	x	x
CC(C)C[C@H]1COc2cc(Br)ccc2S(=O)(=O)N1Cc1cn(Cc2ccc(F)cc2)nn1	x	-2	x	2	x	x	x
COC(=O)c1ccc(C)c(NC(=O)Cn2cnc3ccccc3c2=O)c1	-3	9	-12	11*	-3	-9	-7
CCCCNC(=O)C[C@H]1C[C@@]2(C(=O)OC)C(=C[C@H](C3CCCC3)O[C@@H]2C)N(CCc2ccc(OC)c(OC)c2)C1=O	x	1	x	1	x	x	x
CCOC(=O)NC(=O)c1cn(Nc2ccccc2)c(=O)[nH]c1=O	-1	10*	-12	-3	-2	0	0
COC(=O)[C@]12C[C@H](CC(=O)NCc3ccc(C)o3)C(=O)N(Cc3cccc4ccccc34)C1=C[C@H](C(C)(C)C)O[C@@H]2C	x	1	x	3	x	x	x
Nn1cnnc1SCC(=O)N(C1CCCCC1)C1CCCCC1	-2	11*	-19	6	-5	-5	-1
O=C1c2ccccc2-c2cccc(C(=O)N3CCN(C(=O)c4ccccc4)CC3)c21	-1	-3	-10	1	-1	x	x
O=C1N=C2SCCN2/C1=C\c1ccccc1Cl	-3	11*	-9	-1	-2	-8	-6
O=C(Nc1ccc(F)cc1F)c1c(C(F)(F)F)ccnc1Oc1ccccc1	0	11*	x	1	-1	-5	1
CC12CCC(=O)N1C(C(=O)Nc1cccc(S(=O)(=O)N3CCCCCC3)c1)CS2 (stereo unspecified)	x	10*	12	4	x	-4	3
CCCC[C@H](CCCc1ccc(F)cc1)CCC(=O)N(c1ccccc1)c1ccccc1	x	3	x	3	x	x	x
O=C(c1cccc(Oc2ccccc2)c1)N1CCC(Oc2cccnc2)CC1	x	0	x	-1	x	x	x

Source: PubChem BioAssay
